Assay results: ChEMBL document CHEMBL3817777, “A new motif for inhibitors of geranylgeranyl diphosphate synthase” (Bioorg Med Chem, 2016)
Activity calls are given as the source filed them. No cut-off for these calls is given here.

Columns and labels:
[1] = target: T1, Geranylgeranyl pyrophosphate synthase (Homo sapiens) (UniProt O95749); assay: Inhibition of GGDPS in human RPMI8266 cells assessed as disruption of Rap1a geranylgeranylation after 48 hrs by immunoblot analysis; type: cell-based
T1 sequence (whole entry): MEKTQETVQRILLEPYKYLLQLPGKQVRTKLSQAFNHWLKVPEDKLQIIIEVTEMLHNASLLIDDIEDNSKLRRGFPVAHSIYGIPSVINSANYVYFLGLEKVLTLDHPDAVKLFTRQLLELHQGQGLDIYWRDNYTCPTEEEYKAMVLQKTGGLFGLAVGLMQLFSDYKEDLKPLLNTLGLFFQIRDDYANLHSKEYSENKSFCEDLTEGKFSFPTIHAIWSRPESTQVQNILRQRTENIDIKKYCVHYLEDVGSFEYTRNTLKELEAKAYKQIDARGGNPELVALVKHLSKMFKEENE
Outline: (§1)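 Cells were lysed in RIPA buffer (0.15 M NaCl, 1% deoxycholate, 0.1% SDS, 1% Triton X-100, 0.05 M Tris HCl) with protease and phosphatase inhibitors. Protein was quantified by BCA, and equal amounts were run on SDS-PAGE and transferred to PVDF. Blots were probed for unmodified Rap1a, a GGTase I substrate, and detected with HRP secondary antibodies and ECL.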

[2] = target: T1, Geranylgeranyl pyrophosphate synthase (Homo sapiens); assay: Inhibition of GGDPS in human RPMI8266 cells assessed as lambda light chain levels after 48 hrs by ELISA; type: cell-based
[3] = Cytotoxicity against human RPMI8266 cells after 48 hrs by MTT assay; type: functional, cell-based; details: RPMI8266, 48 h
Outline: (§2)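 Cells were plated at 2.5 ×10^4 cells/100 μL/well and exposed to compounds for 48 hrs. MTT (5 mg/mL in PBS) was then added for 4 hrs, and the product was solubilized overnight at 37 °C in 0.01 M HCl/10% SDS. Absorbance was read at 540 nm, with untreated controls set as 100% MTT activity. Each test ran in quadruplicate across three independent experiments, and EC50 is reported as mean ± standard deviation.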

[4] = Cytotoxicity against human MM1S cells after 48 hrs by MTT assay; type: functional, cell-based; details: MM1.S; outline: as §2
[5] = Cytotoxicity against human ALMC2 cells after 48 hrs by MTT assay; type: functional, cell-based; details: ALMC2, 48 h; outline: as §2
[6] = target: T1, Geranylgeranyl pyrophosphate synthase (Homo sapiens); assay: Inhibition of GGDPS in human RPMI8266 cells assessed as disruption of Rap1a geranylgeranylation at 1 uM after 48 hrs by immunoblot analysis in presence of GGDP; type: cell-based; outline: as §1
[7] = target: T1, Geranylgeranyl pyrophosphate synthase (Homo sapiens); assay: Inhibition of GGDPS in human RPMI8266 cells assessed as lambda light chain levels at 1 uM after 48 hrs by ELISA in presence of GGDP; type: cell-based
[8] = target: T1, Geranylgeranyl pyrophosphate synthase (Homo sapiens); assay: Inhibition of GGDPS in human RPMI8266 cells assessed as disruption of Rap1a geranylgeranylation at low concentrations after 48 hrs by immunoblot analysis; type: cell-based; outline: as §1
[9] = target: T1, Geranylgeranyl pyrophosphate synthase (Homo sapiens); assay: Inhibition of GGDPS in human RPMI8266 cells assessed as lambda light chain levels at low concentrations after 48 hrs by ELISA; type: cell-based
[10] = target: T1, Geranylgeranyl pyrophosphate synthase (Homo sapiens); assay: Inhibition of GGDPS in human RPMI8266 cells assessed as disruption of Rap1a geranylgeranylation at 5 uM after 48 hrs by immunoblot analysis in presence of GGDP; type: cell-based; outline: as §1
[11] = target: T1, Geranylgeranyl pyrophosphate synthase (Homo sapiens); assay: Inhibition of GGDPS in human RPMI8266 cells assessed as lambda light chain levels at 5 uM after 48 hrs by ELISA in presence of GGDP; type: cell-based
[12] = target: T1, Geranylgeranyl pyrophosphate synthase (Homo sapiens); assay: Inhibition of GGDPS in human RPMI8266 cells assessed as disruption of Rap1a geranylgeranylation at 5 uM after 48 hrs by immunoblot analysis in presence of mevalonate; type: cell-based; outline: as §1
[13] = target: T1, Geranylgeranyl pyrophosphate synthase (Homo sapiens); assay: Inhibition of GGDPS in human RPMI8266 cells assessed as lambda light chain levels at 5 uM after 48 hrs by ELISA in presence of mevalonate; type: cell-based

For `CC(C)=CCC/C(C)=C/CC(C)(P(=O)(OCC[C@@H](C)CCC=C(C)C)OCOC(=O)C(C)(C)C)P(=O)(OCOC(=O)C(C)(C)C)OCOC(=O)C(C)(C)C` (stereo partly drawn), the inhibition [1] was “Dose-dependent effect”, the inhibition [2] was “Dose-dependent effect” and the EC50 [3] was 1.6 µM. The EC50 [4] was 2.7 µM, the EC50 [5] was 5.4 µM and the inhibition [6] was “inactive”. For the same compound, the inhibition [7] was “inactive”.
With `CC(C)=CCC/C(C)=C/CC(P(=O)(OCC[C@@H](C)CCC=C(C)C)OCOC(=O)C(C)(C)C)P(=O)(OCOC(=O)C(C)(C)C)OCOC(=O)C(C)(C)C` (stereo partly drawn) the inhibition [1] was “Dose-dependent effect”, the inhibition [2] was “Dose-dependent effect” and the EC50 [3] was 7.1 µM. The EC50 [4] was 5.7 µM and the EC50 [5] was 12.6 µM.
In the case of `CC(C)=CCC/C(C)=C/CC(CC=C(C)C)(P(=O)(OCC[C@@H](C)CCC=C(C)C)OCOC(=O)C(C)(C)C)P(=O)(OCOC(=O)C(C)(C)C)OCOC(=O)C(C)(C)C` (stereo partly drawn), the inhibition [1] is reported as “Dose-dependent effect”, the inhibition [2] is reported as “Dose-dependent effect” and the EC50 [3] is reported as 7.3 µM. For the same compound, the EC50 [4] was 25.3 µM and the EC50 [5] was 28.2 µM.
In the case of `CC(C)=CCC/C(C)=C/CC(C)(P(=O)(OCC[C@H](C)CCC=C(C)C)OCOC(=O)C(C)(C)C)P(=O)(OCOC(=O)C(C)(C)C)OCOC(=O)C(C)(C)C` (stereo partly drawn), the inhibition [8] is reported as “Active” and the inhibition [9] is reported as “Active”.
In the case of `CC[C@H](C)C(=O)O[C@H]1C[C@@H](C)C=C2C=C[C@H](C)[C@H](CC[C@@H]3C[C@@H](O)CC(=O)O3)[C@H]21`, the inhibition [10] is reported as “inactive”, the inhibition [11] is reported as “inactive” and the inhibition [12] is reported as “inactive”. The inhibition [13] was “inactive”.
With `C=CCC(C/C=C(\C)CCC=C(C)C)(P(=O)(OCC[C@@H](C)CCC=C(C)C)OCOC(=O)C(C)(C)C)P(=O)(OCOC(=O)C(C)(C)C)OCOC(=O)C(C)(C)C` (stereo partly drawn) the inhibition [1] was “Dose-dependent effect”, the inhibition [2] was “Dose-dependent effect” and the EC50 [3] was 8.4 µM. It also gave an EC50 [4] of 10.7 µM and an EC50 [5] of 25.4 µM.
In the case of `CC(C)=CCC/C(C)=C/CC(C/C=C(\C)CCC=C(C)C)(P(=O)(OCC[C@@H](C)CCC=C(C)C)OCOC(=O)C(C)(C)C)P(=O)(OCOC(=O)C(C)(C)C)OCOC(=O)C(C)(C)C` (stereo partly drawn), the inhibition [1] is reported as “Dose-dependent effect”, the inhibition [2] is reported as “Dose-dependent effect” and the EC50 [3] is reported as 26.7 µM. The EC50 [4] was 48.2 µM and the EC50 [5] was > 100 µM.
